In brackets after ≈: the same amount, converted by molar mass.
Legend:
[1] = test system: Cryptococcus neoformans; test: Antifungal activity against flucytosine-resistant Cryptococcus neoformans 98.0673 by checkerboard method; assay type: functional
[2] = test system: Cryptococcus neoformans; test: Antifungal activity against flucytosine-resistant Cryptococcus neoformans 98.0176 at 0.125 ug/ml after 72 hrs by time-kill method; assay type: functional
Method in brief: (§1)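 Time-kill assay run as in the authors' earlier method. […] Read-out was log10 CFU/ml after 72 h incubation, compared with a drug-free control.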

[3] = test system: Cryptococcus neoformans; test: Antifungal activity against flucytosine-resistant Cryptococcus neoformans 280 at 0.125 ug/ml after 72 hrs by time-kill method; assay type: functional; method in brief: as §1
[4] = test system: Cryptococcus neoformans; test: Antifungal activity against flucytosine-resistant Cryptococcus neoformans 98.0673 at 0.125 ug/ml after 72 hrs by time-kill method; assay type: functional; method in brief: as §1
[5] = test system: Cryptococcus neoformans; test: microbe, parasite or virus in culture
[6] = test system: Cryptococcus neoformans; test: Antifungal activity against flucytosine-resistant Cryptococcus neoformans 276 by checkerboard method in presence of flucytosine; assay type: functional
[7] = test system: Cryptococcus neoformans; test: Antifungal activity against flucytosine-resistant Cryptococcus neoformans 550 by Etest method in presence of flucytosine; assay type: functional
[8] = test system: Cryptococcus neoformans; test: Antifungal activity against flucytosine-resistant Cryptococcus neoformans 18476 at 0.125 ug/ml after 72 hrs by time-kill method; assay type: functional; method in brief: as §1
[9] = test system: Cryptococcus neoformans; test: Antifungal activity against flucytosine-resistant Cryptococcus neoformans 99.1026 by Etest method in presence of flucytosine; assay type: functional
[10] = test system: Cryptococcus neoformans; test: Antifungal activity against flucytosine-resistant Cryptococcus neoformans 280 by Etest method in presence of flucytosine; assay type: functional
[11] = test system: Cryptococcus neoformans; test: Antifungal activity against flucytosine-resistant Cryptococcus neoformans 285 by Etest method in presence of flucytosine; assay type: functional
[12] = test system: Cryptococcus neoformans; test: Antifungal activity against flucytosine-resistant Cryptococcus neoformans 533 at 0.125 ug/ml after 72 hrs by time-kill method; assay type: functional; method in brief: as §1
[13] = test system: Cryptococcus neoformans; test: Antifungal activity against flucytosine-resistant Cryptococcus neoformans 276 at 0.125 ug/ml after 72 hrs by time-kill method; assay type: functional; method in brief: as §1
[14] = test system: Cryptococcus neoformans; test: Antifungal activity against flucytosine-resistant Cryptococcus neoformans 285 by checkerboard method; assay type: functional
[15] = test system: Cryptococcus neoformans; test: Antifungal activity against flucytosine-resistant Cryptococcus neoformans 550 by checkerboard method in presence of flucytosine; assay type: functional
[16] = test system: Cryptococcus neoformans; test: Antifungal activity against flucytosine-resistant Cryptococcus neoformans 99.1026 by checkerboard method in presence of flucytosine; assay type: functional
[17] = test system: Cryptococcus neoformans; test: Antifungal activity against flucytosine-resistant Cryptococcus neoformans 533 by Etest method in presence of flucytosine; assay type: functional
[18] = test system: Cryptococcus neoformans; test: Antifungal activity against flucytosine-resistant Cryptococcus neoformans 98.1121 by Etest method in presence of flucytosine; assay type: functional
[19] = test system: Cryptococcus neoformans; test: Antifungal activity against flucytosine-resistant Cryptococcus neoformans 98.0673 by Etest method in presence of flucytosine; assay type: functional
[20] = test system: Cryptococcus neoformans; test: Antifungal activity against flucytosine-resistant Cryptococcus neoformans 18476 by checkerboard method in presence of flucytosine; assay type: functional
[21] = test system: Cryptococcus neoformans; test: Antifungal activity against flucytosine-resistant Cryptococcus neoformans 98.1121 at 0.125 ug/ml after 72 hrs by time-kill method; assay type: functional
Method in brief: (§2)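 Time-kill assay on flucytosine-resistant isolates. […] Viable counts were taken as log10 CFU per ml after 72 h of incubation.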

[22] = test system: Cryptococcus neoformans; test: Antifungal activity against flucytosine-resistant Cryptococcus neoformans 276 by Etest method in presence of flucytosine; assay type: functional
[23] = test system: Cryptococcus neoformans; test: Antifungal activity against flucytosine-resistant Cryptococcus neoformans 550 at 0.19 ug/ml after 72 hrs by time-kill method; assay type: functional
[24] = test system: Cryptococcus neoformans; test: Antifungal activity against flucytosine-resistant Cryptococcus neoformans 533 by checkerboard method in presence of flucytosine; assay type: functional
[25] = test system: Cryptococcus neoformans; test: Antifungal activity against flucytosine-resistant Cryptococcus neoformans 99.1026 at 0.125 ug/ml after 72 hrs by time-kill method; assay type: functional; method in brief: as §2
[26] = test system: Cryptococcus neoformans; test: Antifungal activity against flucytosine-resistant Cryptococcus neoformans 18476 by Etest method in presence of flucytosine; assay type: functional
[27] = test system: Cryptococcus neoformans; test: Antifungal activity against flucytosine-resistant Cryptococcus neoformans 18476 by checkerboard method; assay type: functional
[28] = test system: Cryptococcus neoformans; test: Antifungal activity against flucytosine-resistant Cryptococcus neoformans 98.0176 by Etest method in presence of flucytosine; assay type: functional
[29] = test system: Cryptococcus neoformans; test: Antifungal activity against flucytosine-resistant Cryptococcus neoformans 280 by checkerboard method; assay type: functional
[30] = test system: Cryptococcus neoformans; test: Antifungal activity against flucytosine-resistant Cryptococcus neoformans 98.0176 by checkerboard method in presence of flucytosine; assay type: functional

Which results are given for C[C@@H]1[C@H](O)[C@@H](C)/C=C/C=C/C=C/C=C/C=C/C=C/C=C/[C@H](O[C@@H]2O[C@H](C)[C@@H](O)[C@H](N)[C@@H]2O)C[C@@H]2O[C@](O)(C[C@@H](O)C[C@@H](O)[C@H](O)CC[C@@H](O)C[C@@H](O)CC(=O)O[C@H]1C)C[C@H](O)[C@H]2C(=O)O [AMPHOTERICIN B]?
MIC [1]: 1 µg/mL; log10CFU/ml [2]: 6.5; log10CFU/ml [3]: 5.6; log10CFU/ml [4]: 7.2; MIC [5]: 0.25 µg/mL (≈ 0.271 µM); MIC [6]: 0.06 µg/mL; MIC [7]: 0.094 µg/mL; log10CFU/ml [8]: 6.7; MIC [9]: 0.094 µg/mL; MIC [10]: 0.094 µg/mL; MIC [11]: 0.095 µg/mL; log10CFU/ml [12]: 7.4; log10CFU/ml [13]: 7.3; MIC [14]: 1 µg/mL; MIC [15]: 0.06 µg/mL; MIC [16]: 0.06 µg/mL; MIC [17]: 0.094 µg/mL; MIC [18]: 0.094 µg/mL; MIC [19]: 0.094 µg/mL; MIC [20]: 0.12 µg/mL; log10CFU/ml [21]: 1.5; MIC [22]: 0.094 µg/mL; log10CFU/ml [23]: 7.2; MIC [24]: 0.12 µg/mL; log10CFU/ml [25]: 5.2; MIC [26]: 0.094 µg/mL; MIC [27]: 0.25 µg/mL; MIC [28]: 0.094 µg/mL; MIC [29]: 1 µg/mL; MIC [30]: 0.12 µg/mL

Reference: ChEMBL document CHEMBL1142133 (2007)
